# Results: ChEMBL document CHEMBL4028897 (J Med Chem, 2017)
# Activity calls are given as the source filed them. No cut-off for these calls is given here.
# Key:
# [1] = target: T1, D(3) dopamine receptor (Homo sapiens, UniProt P35462); test: Displacement of [125I]ABN from human dopamine D3 receptor expressed in HEK293 cell membranes after 60 mins by scintillation counting method
# [2] = target: D(2) dopamine receptor (Homo sapiens, UniProt P14416); test: Displacement of [125I]ABN from human dopamine D2 long receptor expressed in HEK293 cell membranes after 60 mins by scintillation counting method
# Sequence of D(2) dopamine receptor (P14416 whole entry): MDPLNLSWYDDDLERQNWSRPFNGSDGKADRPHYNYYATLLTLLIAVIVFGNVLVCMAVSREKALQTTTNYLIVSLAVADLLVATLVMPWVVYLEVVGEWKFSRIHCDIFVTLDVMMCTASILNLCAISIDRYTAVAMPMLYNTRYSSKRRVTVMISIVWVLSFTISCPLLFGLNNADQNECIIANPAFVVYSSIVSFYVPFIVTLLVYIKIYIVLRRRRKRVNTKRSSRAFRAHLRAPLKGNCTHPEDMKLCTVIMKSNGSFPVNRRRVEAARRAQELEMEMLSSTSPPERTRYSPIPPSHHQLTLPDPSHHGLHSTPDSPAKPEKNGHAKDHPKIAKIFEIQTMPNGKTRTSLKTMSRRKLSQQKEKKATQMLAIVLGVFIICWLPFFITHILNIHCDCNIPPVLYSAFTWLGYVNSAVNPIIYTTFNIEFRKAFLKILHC
# Method in brief: (§1)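 Nonspecific binding defined with 20 μM (+)-butaclamol. Inhibitor spanned 5 log units, two concentrations per decade, in triplicate. Stopped with ice-cold Tris/NaCl wash and glass-fiber filtration.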
# [3] = species on record: Homo sapiens; test: Selectivity ratio of Ki for human dopamine D2 long receptor to Ki for human dopamine D3 receptor; method in brief: as §1
# [4] = target: T1, D(3) dopamine receptor; test: Agonist activity at human ProLink-tagged dopamine D3 receptor expressed in human U2OS cells assessed as induction of EA-tagged beta-arrestin binding at 10 times Ki after 90 mins by chemoluminescence assay; assay type: cell-based
# [5] = target: T1, D(3) dopamine receptor; test: Agonist activity at human dopamine D3 receptor expressed in human U2OS cells assessed as inhibition of forskolin-dependent stimulation of adenylyl cyclase at 10 times Ki; assay type: functional, cell-based
# [6] = target: T2, 5-hydroxytryptamine receptor 1A (Homo sapiens, UniProt P08908); test: Displacement of [3H]8-OH-DPAT from human 5-HT1A receptor expressed in CHO-K1 cell membranes after 60 mins by scintillation counting method
# T2 sequence (P08908 whole entry): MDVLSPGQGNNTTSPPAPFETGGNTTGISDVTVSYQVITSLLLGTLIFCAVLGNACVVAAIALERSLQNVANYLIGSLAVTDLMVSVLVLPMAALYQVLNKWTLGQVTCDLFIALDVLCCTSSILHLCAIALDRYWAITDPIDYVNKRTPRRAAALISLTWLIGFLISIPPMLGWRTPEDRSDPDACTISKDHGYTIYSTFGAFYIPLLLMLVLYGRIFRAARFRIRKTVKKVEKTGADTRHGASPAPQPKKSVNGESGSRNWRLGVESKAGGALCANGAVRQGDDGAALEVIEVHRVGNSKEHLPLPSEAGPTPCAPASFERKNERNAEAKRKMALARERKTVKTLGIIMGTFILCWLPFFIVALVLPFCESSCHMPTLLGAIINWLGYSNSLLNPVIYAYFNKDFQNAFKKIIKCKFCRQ
# Method in brief: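 CHO-K1 membranes expressing human 5-HT1AR in 50 mM Tris-HCl, 10 mM MgSO4, 0.5 mM EDTA, 0.1% ascorbic acid, pH 7.4. […] Nonspecific binding with 10 μM metergoline. Competitor over 5 log units, two per decade, in triplicate. Ice-cold 10 mM Tris-HCl (pH 7.4) wash, glass-fiber filtration.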
# [7] = target: 5-hydroxytryptamine receptor 2A (Homo sapiens) (UniProt P28223); test: Binding affinity to 5-HT2A receptor (unknown origin)
# Sequence of 5-hydroxytryptamine receptor 2A (Homo sapiens) (P28223 whole entry): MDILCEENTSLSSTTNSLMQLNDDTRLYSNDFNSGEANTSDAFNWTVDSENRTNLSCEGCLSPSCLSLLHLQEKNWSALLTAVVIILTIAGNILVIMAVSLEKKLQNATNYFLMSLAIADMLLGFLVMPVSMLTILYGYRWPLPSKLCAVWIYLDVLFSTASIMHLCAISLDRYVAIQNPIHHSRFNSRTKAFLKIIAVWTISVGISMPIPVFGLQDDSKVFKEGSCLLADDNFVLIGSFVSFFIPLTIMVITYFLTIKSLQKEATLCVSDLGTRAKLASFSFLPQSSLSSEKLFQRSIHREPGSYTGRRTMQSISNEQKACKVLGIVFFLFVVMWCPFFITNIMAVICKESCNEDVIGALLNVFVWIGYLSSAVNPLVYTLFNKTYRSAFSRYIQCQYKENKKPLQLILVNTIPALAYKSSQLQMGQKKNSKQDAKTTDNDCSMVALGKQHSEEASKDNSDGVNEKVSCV
# [8] = target: T3, 5-hydroxytryptamine receptor 2C (Homo sapiens) (UniProt P28335); test: Binding affinity to 5-HT2C receptor (unknown origin)
# T3 sequence (whole entry): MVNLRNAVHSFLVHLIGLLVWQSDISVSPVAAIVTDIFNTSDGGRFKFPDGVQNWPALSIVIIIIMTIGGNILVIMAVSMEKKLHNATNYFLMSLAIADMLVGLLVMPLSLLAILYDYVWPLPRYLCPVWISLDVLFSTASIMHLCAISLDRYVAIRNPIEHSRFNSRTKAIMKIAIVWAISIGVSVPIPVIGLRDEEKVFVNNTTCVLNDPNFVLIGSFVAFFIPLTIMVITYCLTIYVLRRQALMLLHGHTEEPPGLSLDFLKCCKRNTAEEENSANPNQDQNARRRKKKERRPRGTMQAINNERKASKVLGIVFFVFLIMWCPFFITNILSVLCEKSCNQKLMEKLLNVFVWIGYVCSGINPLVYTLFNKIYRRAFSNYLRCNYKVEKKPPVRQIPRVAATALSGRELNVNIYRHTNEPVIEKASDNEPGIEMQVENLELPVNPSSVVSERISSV
# [9] = target: T1, D(3) dopamine receptor; test: Partial agonist activity at human dopamine D3 receptor expressed in human U2OS cells assessed as inhibition of forskolin-dependent stimulation of adenylyl cyclase at 10 times Ki; assay type: functional, cell-based
# T1 sequence (P35462 whole entry): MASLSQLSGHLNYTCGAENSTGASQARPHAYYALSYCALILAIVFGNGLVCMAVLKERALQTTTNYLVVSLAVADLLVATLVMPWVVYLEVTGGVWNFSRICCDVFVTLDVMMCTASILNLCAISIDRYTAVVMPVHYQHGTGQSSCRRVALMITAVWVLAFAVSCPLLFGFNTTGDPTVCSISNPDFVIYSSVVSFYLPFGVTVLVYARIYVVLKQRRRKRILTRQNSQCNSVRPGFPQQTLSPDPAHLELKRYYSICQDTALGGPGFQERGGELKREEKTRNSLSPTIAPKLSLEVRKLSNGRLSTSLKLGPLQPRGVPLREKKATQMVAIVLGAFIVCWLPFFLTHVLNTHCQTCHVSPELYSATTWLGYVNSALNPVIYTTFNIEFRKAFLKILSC
SMILES,Ki [1] [nM],Ki [2] [nM],Ratio Ki [3],Activity [4],Activity [5],Ki [6] [nM],Activity [7],Activity [8],Activity [9]
Cn1c(SCCCN2CCC3(CC2)CCN(c2cccc(C#N)c2)CC3)nnc1-c1ccccc1,438,57100,130,,,,,,
Cn1c(SCCCN2CC3(CCN3c3ccc(F)cc3)C2)nnc1-c1ccccc1,18200,> 110000,> 6,,,,,,
COc1ccccc1N1CCC2(CCN(CCCSc3nnc(-c4ccccc4)n3C)CC2)CC1,12,10900,,,,931,Active,Active,Active
Cn1c(SCCCN2CCC3(CC2)CCN(c2ccc(F)cc2)CC3)nnc1-c1ccccc1,25.6,9790,383,inactive,inactive,587,Active,Active,
COc1ccccc1N1CC2(CCN(CCCSc3nnc(-c4ccccc4)n3C)CC2)C1,235,37600,160,,,,,,
Cn1c(SCCCN2CCC3(CC2)CCN(c2ccccn2)CC3)nnc1-c1ccccc1,871,83700,96.1,,,,,,
COc1ccccc1N1CC2(CN(CCCSc3nnc(-c4ccccc4)n3C)C2)C1,833,21200,25.5,,,,,,
COc1ccccc1N1CCC12CN(CCCSc1nnc(-c3ccccc3)n1C)C2,4790,115000,24,,,,,,

# Now from value to compound:
Ki [1] [nM],Ki [2] [nM],Ratio Ki [3],Activity [4],Activity [5],Ki [6] [nM],Activity [7],Activity [8],Activity [9],SMILES
24.2,6370,264,inactive,inactive,,,,,COc1ccccc1N1CCC2(CCN(CCCSc3nnc(-c4ccccc4)n3C)C2)C1 (racemic)
97.7,105000,1070,,,,,,,COc1ccc(N2CCC3(CCN(CCCSc4nnc(-c5ccccc5)n4C)CC3)CC2)cc1
169,29300,173,,,,,,,COc1ccccc1N1CCC12CCN(CCCSc1nnc(-c3ccccc3)n1C)CC2
19.6,6170,,inactive,inactive,724,Active,Active,,COc1ccccc1N1CCC2(CCN(CCCSc3nnc(-c4ccccc4)n3C)CC2)C1
192,60200,313,,,,,,,COc1ccccc1N1CCC2(CN(CCCSc3nnc(-c4ccccc4)n3C)C2)C1
82.4,7500,91,,,,,,,Cn1c(SCCCN2CCC3(CC2)CCN(c2cccc(Cl)c2Cl)CC3)nnc1-c1ccccc1
6.5,260,,,,0.22,,,,COc1ccccc1N1CCN(CCCSc2nnc(-c3ccccc3)n2C)CC1
